Laboratory results taken from ChEMBL document CHEMBL1926627, “Synthesis and evaluation of novel modified γ-lactam prostanoids as EP4 subtype-selective agonists” (Bioorg Med Chem, 2012).

Legend:
[1] = molecular target: T1, Prostaglandin E2 receptor EP1 subtype (Mus musculus, UniProt P35375); test: Displacement of [3H]-PGE2 from mouse EP1 receptor expressed in CHO cells after 20 mins by liquid scintillation counter; format: cell-based
T1 sequence (P35375 whole entry): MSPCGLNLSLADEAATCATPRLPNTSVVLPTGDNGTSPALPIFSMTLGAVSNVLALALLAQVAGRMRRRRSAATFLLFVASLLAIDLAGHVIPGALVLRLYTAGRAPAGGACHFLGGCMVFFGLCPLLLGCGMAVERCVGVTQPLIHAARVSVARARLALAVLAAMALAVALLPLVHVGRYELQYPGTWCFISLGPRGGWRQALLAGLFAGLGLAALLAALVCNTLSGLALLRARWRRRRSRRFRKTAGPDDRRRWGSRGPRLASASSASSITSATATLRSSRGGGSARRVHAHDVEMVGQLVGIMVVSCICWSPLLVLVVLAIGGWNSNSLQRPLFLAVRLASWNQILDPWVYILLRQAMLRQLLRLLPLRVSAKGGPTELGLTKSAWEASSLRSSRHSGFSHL
Method in brief: (§1)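 Membranes from CHO cells stably expressing mouse EP1–4, incubated with 2.5 nM [³H]PGE₂ and test compound at various concentrations in 10 mM KH₂PO₄–KOH, 1 mM EDTA, 10 mM MgCl₂, 0.1 mM NaCl, pH 6.0. Incubated 25 °C, 60 min (EP1: 20 min). Filtration on GF/B, ice-cold buffer wash, scintillation counting. Nonspecific binding with excess unlabeled PGE₂. IC50 from regression curve; Ki = IC50/(1+[L]/Kd).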

[2] = Oral bioavailability in rat at 1 mg/kg; format: ADME, organism-based; conditions: in vivo
Rattus norvegicus [3] = test: Inhibition of LPS induced TNF-alpha production in po dosed Sprague-Dawley rat administered 30 mins before LPS challenge measured after 90 mins by ELISA; format: functional
Method in brief: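 Seven-week-old Sprague–Dawley rats dosed orally with compound in sterile saline containing 20% HP-β-CD. LPS (1 mg/mL in sterile saline) given iv at 10 µg/2 mL/kg 30 min later. Blood drawn by aortic puncture into heparinized syringes 90 min after LPS. Plasma taken after centrifugation at 4 °C and frozen. Result given as ED50.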

[4] = AUC in rat at 0.1 mg/kg, iv and 1 mg/kg, po; format: ADME, organism-based; conditions: plasma
Method in brief: (§2)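 Rat pharmacokinetics measured after 1 mg/kg po and 0.1 mg/kg iv dosing.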

[5] = Total clearance rat at 0.1 mg/kg, iv and 1 mg/kg, po; format: ADME, organism-based; conditions: in vivo; method in brief: as §2
[6] = molecular target: T2, Prostaglandin E2 receptor EP3 subtype (Mus musculus, UniProt P30557); test: Displacement of [3H]-PGE2 from mouse EP3 receptor expressed in CHO cells after 60 mins by liquid scintillation counter; format: cell-based; method in brief: as §1
T2 sequence (P30557 whole entry): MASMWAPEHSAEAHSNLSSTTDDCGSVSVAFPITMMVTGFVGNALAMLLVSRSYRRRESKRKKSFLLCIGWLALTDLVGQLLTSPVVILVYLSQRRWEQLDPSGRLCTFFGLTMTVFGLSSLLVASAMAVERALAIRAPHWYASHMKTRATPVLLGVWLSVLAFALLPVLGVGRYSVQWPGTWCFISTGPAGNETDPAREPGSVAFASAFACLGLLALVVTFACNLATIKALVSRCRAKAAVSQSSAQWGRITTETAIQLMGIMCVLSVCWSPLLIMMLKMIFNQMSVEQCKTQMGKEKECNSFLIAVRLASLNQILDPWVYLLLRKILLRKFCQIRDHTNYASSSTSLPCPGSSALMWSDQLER

[7] = molecular target: Prostaglandin E2 receptor EP2 subtype (Mus musculus, UniProt Q62053); test: Displacement of [3H]-PGE2 from mouse EP2 receptor expressed in CHO cells after 60 mins by liquid scintillation counter; format: cell-based; method in brief: as §1
Chain of Prostaglandin E2 receptor EP2 subtype (Q62053 whole entry): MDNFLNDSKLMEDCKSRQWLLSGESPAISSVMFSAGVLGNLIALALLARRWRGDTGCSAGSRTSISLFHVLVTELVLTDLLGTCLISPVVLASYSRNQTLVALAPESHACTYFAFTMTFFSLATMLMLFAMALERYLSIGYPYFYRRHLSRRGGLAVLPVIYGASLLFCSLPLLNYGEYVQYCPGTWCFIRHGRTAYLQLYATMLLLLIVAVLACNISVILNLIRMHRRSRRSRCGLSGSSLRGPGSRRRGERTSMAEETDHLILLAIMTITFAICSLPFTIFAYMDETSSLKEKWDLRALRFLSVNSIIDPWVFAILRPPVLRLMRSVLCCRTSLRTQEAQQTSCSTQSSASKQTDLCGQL

[8] = molecular target: Prostaglandin E2 receptor EP4 subtype (Rattus norvegicus, UniProt P43114); test: Agonist activity at rat EP4 receptor expressed in CHO cells assessed as cAMP production after 10 mins by radioimmunoassay; format: functional, cell-based
Chain of Prostaglandin E2 receptor EP4 subtype (Rattus norvegicus, UniProt P43114) (P43114 whole entry): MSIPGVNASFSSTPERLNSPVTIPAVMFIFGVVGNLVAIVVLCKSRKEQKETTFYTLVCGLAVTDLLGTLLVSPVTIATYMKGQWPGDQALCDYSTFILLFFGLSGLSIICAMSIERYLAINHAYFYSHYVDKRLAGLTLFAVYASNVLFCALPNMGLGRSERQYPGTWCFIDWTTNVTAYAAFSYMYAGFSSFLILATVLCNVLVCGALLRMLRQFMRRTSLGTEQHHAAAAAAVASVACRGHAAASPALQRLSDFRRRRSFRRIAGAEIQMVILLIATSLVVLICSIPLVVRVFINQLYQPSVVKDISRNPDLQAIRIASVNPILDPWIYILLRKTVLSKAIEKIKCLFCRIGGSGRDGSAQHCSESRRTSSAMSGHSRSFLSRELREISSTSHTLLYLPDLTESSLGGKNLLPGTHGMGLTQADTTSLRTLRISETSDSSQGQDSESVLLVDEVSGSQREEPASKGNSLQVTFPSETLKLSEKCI
Method in brief: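 CHO cells expressing rat EP4 seeded at 1×10^5 cells/well and grown 2 days. Washed with MEM, then 10 min at 37 °C in MEM with 2 µM diclofenac. Preincubated 10 min at 37 °C in assay medium with 1% BSA. Test compound added, 10 min at 37 °C. Stopped with ice-cold 10% trichloroacetic acid. cAMP measured by radioimmunoassay.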

[9] = molecular target: Prostaglandin E2 receptor EP4 subtype (Mus musculus, UniProt P32240); test: Displacement of [3H]-PGE2 from mouse EP4 receptor expressed in CHO cells after 60 mins by liquid scintillation counter; format: cell-based; method in brief: as §1
Chain of Prostaglandin E2 receptor EP4 subtype (Mus musculus, UniProt P32240) (P32240 whole entry): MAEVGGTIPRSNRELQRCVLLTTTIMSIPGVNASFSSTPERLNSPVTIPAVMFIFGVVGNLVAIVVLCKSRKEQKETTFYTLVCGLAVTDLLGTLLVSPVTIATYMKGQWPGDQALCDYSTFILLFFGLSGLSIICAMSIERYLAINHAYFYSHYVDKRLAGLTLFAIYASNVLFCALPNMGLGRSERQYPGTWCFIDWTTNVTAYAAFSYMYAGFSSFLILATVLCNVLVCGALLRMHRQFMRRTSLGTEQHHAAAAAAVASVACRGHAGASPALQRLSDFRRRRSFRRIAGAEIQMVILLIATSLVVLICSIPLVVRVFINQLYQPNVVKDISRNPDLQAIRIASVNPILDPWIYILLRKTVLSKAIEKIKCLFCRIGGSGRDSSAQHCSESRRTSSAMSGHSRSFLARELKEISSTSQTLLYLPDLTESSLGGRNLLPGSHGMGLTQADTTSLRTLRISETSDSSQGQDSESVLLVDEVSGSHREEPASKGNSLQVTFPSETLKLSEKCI

[10] = Volume of distribution at steady state in rat at 0.1 mg/kg, iv and 1 mg/kg, po; format: ADME, organism-based; conditions: in vivo, read-out: Vdss; method in brief: as §2
[11] = Cmax in rat at 0.1 mg/kg, iv and 1 mg/kg, po; format: ADME, organism-based; conditions: in vivo; method in brief: as §2
Rattus norvegicus [12] = test: Dose normalized AUC in rat at 1 mg/kg, po; format: ADME, organism-based; design: dose 1 mg/kg, route oral; conditions: in vivo
Method in brief: (§3)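 Rat PK after 1 mg/kg po and 0.1 mg/kg iv. Cmax and AUC normalized to a 1 mg/kg dose.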

Rattus norvegicus [13] = test: Dose normalized cmax in rat at 1 mg/kg, po; format: ADME, organism-based; design: dose 1 mg/kg, route oral; conditions: in vivo; method in brief: as §3

SMILES | Ki [1] | bioavailability [2] | ED50 (Rattus norvegicus [3]) | AUC [4] | clearance [5] | Ki [6] | Ki [7] | EC50 [8] | Ki [9] | Vd [10] | Cmax [11] | AUC/dose (Rattus norvegicus [12]) | Cmax/dose (Rattus norvegicus [13])
Cc1cccc(C[C@H](O)/C=C/[C@H]2COC(=O)N2CCSCCCC(=O)O)c1 | 4400 nM | 4.5% | > 1 mg/kg | 16.1 ng·h/mL | 47 mL/min/kg | 2800 nM | > 10000 nM | 33 nM | 2.5 nM | 0.291 L/kg | 5.4 ng/mL |  | 
COCc1cccc(C[C@H](O)/C=C/[C@H]2CCC(=S)N2CCCCCCC(=O)O)c1 | > 10000 nM | 12.3% | 3 mg/kg | 20.6 ng·h/mL | 102 mL/min/kg | 6300 nM | 1400 nM | 7.3 nM | 2 nM | 0.53 L/kg | 6.5 ng/mL |  | 
COCc1cccc(C[C@H](O)/C=C/[C@H]2COC(=O)N2CCSCCCC(=O)O)c1 | > 10000 nM |  |  |  |  | > 10000 nM | > 10000 nM | 24 nM | 7.2 nM |  |  |  | 
Cc1cccc(C[C@H](O)/C=C/[C@H]2CCC(=S)N2CCSCCCC(=O)O)c1 | 2800 nM | 9.8% | 1 mg/kg | 29.9 ng·h/mL | 61 mL/min/kg | 980 nM | 1700 nM | 7.7 nM | 0.5 nM | 1.76 L/kg | 3.4 ng/mL |  | 
CCc1cccc(C[C@H](O)/C=C/[C@H]2COC(=O)N2CCSCCCC(=O)O)c1 | 2400 nM |  |  |  |  | 2700 nM | > 10000 nM | 18 nM | 7.9 nM |  |  |  | 
CCCc1cccc(C[C@H](O)/C=C/[C@H]2COC(=O)N2CCSCCCC(=O)O)c1 | > 10000 nM |  |  |  |  | 1900 nM | > 10000 nM | 93 nM | 2.4 nM |  |  |  | 
O=C(O)CCCCCCN1C(=S)CC[C@@H]1/C=C/[C@@H](O)Cc1cccc(F)c1 | > 10000 nM |  |  |  |  | 1700 nM | > 10000 nM | 26 nM | 0.69 nM |  |  |  | 
O=C(O)CCCSCCN1C(=O)SC[C@@H]1/C=C/[C@@H](O)Cc1cccc(C(F)(F)F)c1 | > 10000 nM | 5.5% | 1 mg/kg | 14.6 ng·h/mL | 51 mL/min/kg | 280 nM | > 10000 nM | 4.3 nM | 0.97 nM | 0.512 L/kg | 5.3 ng/mL |  | 
O=C(O)CCCSCCN1C(=O)OC[C@@H]1/C=C/[C@@H](O)Cc1ccccc1 | > 10000 nM |  |  |  |  | 6400 nM | > 10000 nM | 36 nM | 4.2 nM |  |  |  | 
COCc1cccc(C[C@H](O)/C=C/[C@H]2CCC(=O)N2CCSCCCC(=O)O)c1 | > 10000 nM |  |  |  |  | > 10000 nM | 8500 nM | 1.3 nM | 8 nM |  |  |  | 
COCc1cccc(C[C@H](O)/C=C/[C@H]2CCC(=O)N2CCCCCCC(=O)O)c1 | > 10000 nM | 1.2% | 1 mg/kg |  | 35 mL/min/kg | > 10000 nM | > 10000 nM | 15 nM | 10 nM | 0.386 L/kg |  | 6.4 ng·h/mL | 1.6 ng/mL
O=C(O)CCCSCCN1C(=O)OC[C@@H]1/C=C/[C@@H](O)Cc1cccc(C(F)(F)F)c1 | > 10000 nM | 6.7% | 3 mg/kg | 16.7 ng·h/mL | 67 mL/min/kg | 1600 nM | > 10000 nM | 12 nM | 2 nM | 0.631 L/kg | 3.8 ng/mL |  | 
O=C(O)CCCSCCN1C(=O)OC[C@@H]1/C=C/[C@@H](O)Cc1cccc(-c2ccccc2)c1 | > 10000 nM |  |  |  |  | > 10000 nM | > 10000 nM | 450 nM | 28 nM |  |  |  | 
CCCc1cccc(C[C@H](O)/C=C/[C@H]2CCC(=S)N2CCCCCCC(=O)O)c1 | > 10000 nM |  |  |  |  | 2000 nM | 6800 nM | 27 nM | 0.4 nM |  |  |  | 
COCc1cccc(C[C@H](O)/C=C/[C@H]2CSC(=O)N2CCSCCCC(=O)O)c1 | > 10000 nM | 2% | 1 mg/kg | 6.1 ng·h/mL | 47 mL/min/kg | > 10000 nM | > 10000 nM | 2.4 nM | 1.2 nM | 0.325 L/kg | 2.6 ng/mL |  | 
O=C(O)CCCSCCN1C(=O)OC[C@@H]1/C=C/[C@@H](O)Cc1cccc(OC(F)(F)F)c1 | > 10000 nM |  |  |  |  | 1700 nM | > 10000 nM | 160 nM | 29 nM |  |  |  | 
O=C(O)CCCCCCN1C(=S)CC[C@@H]1/C=C/[C@@H](O)Cc1cccc(C(F)(F)F)c1 | > 10000 nM |  |  |  |  | 450 nM | > 10000 nM | 10 nM | 0.38 nM |  |  |  | 
CCc1cccc(C[C@H](O)/C=C/[C@H]2CCC(=S)N2CCCCCCC(=O)O)c1 | > 10000 nM |  |  |  |  | 2300 nM | 1100 nM | 9.4 nM | 0.83 nM |  |  |  | 
CCc1cccc(C[C@H](O)/C=C/[C@H]2CSC(=O)N2CCSCCCC(=O)O)c1 | 4600 nM | 8.6% | 1 mg/kg | 19.5 ng·h/mL | 75 mL/min/kg | 65 nM | > 10000 nM | 1.9 nM | 0.88 nM | 0.538 L/kg | 10.4 ng/mL |  | 
CCCc1cccc(C[C@H](O)/C=C/[C@H]2CSC(=O)N2CCSCCCC(=O)O)c1 | > 10000 nM | 6.3% | 1 mg/kg | 17.7 ng·h/mL | 52 mL/min/kg | 1200 nM | > 10000 nM | 6.1 nM | 0.98 nM | 1.28 L/kg | 11.4 ng/mL |  | 
COCc1cccc(C[C@H](O)/C=C/[C@H]2CCC(=O)[C@@H]2CCSCCCC(=O)O)c1 | > 10000 nM |  |  |  |  | 190 nM | 470 nM | 1.1 nM | 2.4 nM |  |  |  | 
O=C(O)CCCSCCN1C(=O)SC[C@@H]1/C=C/[C@@H](O)Cc1cccc(F)c1 | > 10000 nM |  |  |  |  | 1800 nM | > 10000 nM | 5.7 nM | 1.5 nM |  |  |  | 
O=C(O)CCCCCCN1C(=S)CC[C@@H]1/C=C/[C@@H](O)Cc1ccccc1 | > 10000 nM |  |  |  |  | 2300 nM | > 10000 nM | 29 nM | 1.5 nM |  |  |  | 
COCc1cccc(C[C@H](O)/C=C/[C@H]2[C@H](O)CC(=O)[C@@H]2CCSCCCC(=O)O)c1 | > 10000 nM |  |  |  |  |  |  | 1.4 nM |  |  |  |  | 
O=C(O)CCCSCCN1C(=O)OC[C@@H]1/C=C/[C@@H](O)Cc1cccc(F)c1 | 1200 nM |  |  |  |  | 4000 nM | > 10000 nM | 35 nM | 20 nM |  |  |  | 
O=C(O)CCCSCCN1C(=O)OC[C@@H]1/C=C/[C@@H](O)Cc1cccc(Cl)c1 | > 10000 nM |  |  |  |  | 630 nM | > 10000 nM | 23 nM | 1.5 nM |  |  |  | 
O=C(O)CCCSCCN1C(=O)SC[C@@H]1/C=C/[C@@H](O)Cc1ccccc1 | > 10000 nM | 3.5% | 1 mg/kg | 4 ng·h/mL | 56 mL/min/kg | 39 nM | > 10000 nM | 4.8 nM | 0.65 nM | 0.792 L/kg | 2.7 ng/mL |  | 
